Screens from PubChem.
LMPTP block – LMPTP (human) inhibition | recombinant LMPTP-A, OMFP fluorogenic substrate, fluorescence intensity | actives 0.22% (n = 360,000) | AID 651560 | inhibition, % at 20 µM;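 active means compounds that cut the enzyme signal by at least half of the control window in the single-dose screen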;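 further: plate controls were DMSO wells with enzyme plus substrate for no effect and substrate without enzyme for full effect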
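Assay system: LMPTP-A phosphatase enzyme | Input: 0.625 nM enzyme | Also added: Fluorogenic phosphatase substrate OMFP at 400 µM final | Compound dosing: One test concentration per compound, 20 µM, with 3% DMSO overall | Schedule: 50 min enzyme reaction at room temperature, protected from light | Signal: Fluorescence intensity | Benchmarks: no-enzyme and uninhibited controls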
STEP inh – STEP (human) phosphatase inhibition; P54829; recombinant STEP, OMFP fluorogenic substrate, fluorescence; inhibition, % at 20 µM; actives 0.25% (n = 360,000);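 active means inhibition at 20 µM, scaled per plate between control wells, above about 37%, limit read from the data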;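 further: 0% = DMSO with enzyme and substrate and 100% = substrate only without enzyme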
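material = STEP tyrosine phosphatase | reagent = fluorogenic phosphatase substrate OMFP at 25 µM final | doses = single compound dose of 20 µM, 1% DMSO final | schedule = 20 min reaction, room temperature, in the dark | measured by = fluorescence, 480/540 nm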
DNMT1 block – DNMT1 (human) enzyme inhibition; P26358; DNMT1 molecular beacon, Hinp1I cleavage, fluorescence; inhibition (reported as % activation of signal), % at 10 µM; actives 0.83% (n = 360,000); in the data active means inhibition above about 50%
Scp1 inh – blocks human Scp-1 phosphatase activity. actives 0.88% (n = 340,000). Q9GZU7. inhibition, % at 20 µM. AID 493091. Recombinant Scp1, phosphopeptide, malachite green phosphate absorbance;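 active means inhibition above about 50% at 20 µM, limit read from the data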;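 further: plate controls were DMSO wells with enzyme for no effect and wells lacking enzyme for full effect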
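Test system: SCP-1 phosphatase catalytic domain, residues 76-261; measured by: colorimetric phosphate reagent with accelerator and stabiliser, absorbance at 630 nm; timing: enzyme reaction 45 min at room temperature, colour 5 min, stabilisation 30 min; also added: Phosphorylated 17-residue peptide substrate; compound dosing: one concentration, 20 µM, with 1.0% DMSO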
SUMO1 PPI mod – SUMO1-SIM interaction modulation. AID 602429. SUMO1 binding to a labelled peptide, TR-FRET, 1 h. inhibition, % at 20 µM. actives 0.33% (n = 360,000); in the data active means inhibition above about 37%
Target sequence (P63165 whole entry, looked up): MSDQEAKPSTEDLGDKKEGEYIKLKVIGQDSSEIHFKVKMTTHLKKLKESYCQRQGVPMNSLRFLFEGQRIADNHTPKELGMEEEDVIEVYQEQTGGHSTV
GRK2 inh – human GRK2 inhibition via aptamer displacement | AID 488847 | bead flow cytometry, FAM-aptamer displacement from GRK2 | actives 0.59% (n = 330,000) | P25098 | inhibition of aptamer binding, % at 10 µM;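 active means inhibition of aptamer binding above 40%, roughly 3 SD of noise, on plates passing a quality check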;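 further: median bead fluorescence of bound FAM aptamer so fluorescent compounds give negative values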
Target sequence (P25098 whole entry, looked up): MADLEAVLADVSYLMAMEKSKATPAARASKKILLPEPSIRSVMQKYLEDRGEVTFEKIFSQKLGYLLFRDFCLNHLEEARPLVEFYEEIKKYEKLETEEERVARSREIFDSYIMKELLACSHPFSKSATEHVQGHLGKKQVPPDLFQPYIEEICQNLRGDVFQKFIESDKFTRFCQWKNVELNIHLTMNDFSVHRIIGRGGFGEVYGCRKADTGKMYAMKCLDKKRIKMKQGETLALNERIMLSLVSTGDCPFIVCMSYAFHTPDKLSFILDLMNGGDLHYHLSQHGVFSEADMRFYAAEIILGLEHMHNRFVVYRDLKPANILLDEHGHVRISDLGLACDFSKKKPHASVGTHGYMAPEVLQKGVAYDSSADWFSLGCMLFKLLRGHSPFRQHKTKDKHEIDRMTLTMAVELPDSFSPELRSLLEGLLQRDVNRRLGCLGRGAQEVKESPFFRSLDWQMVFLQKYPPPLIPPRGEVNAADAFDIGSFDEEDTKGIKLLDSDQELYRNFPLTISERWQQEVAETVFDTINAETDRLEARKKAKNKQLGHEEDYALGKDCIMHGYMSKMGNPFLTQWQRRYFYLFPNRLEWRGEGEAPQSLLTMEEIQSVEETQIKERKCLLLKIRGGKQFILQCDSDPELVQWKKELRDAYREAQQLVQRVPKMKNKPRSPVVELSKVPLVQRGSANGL
Scp1 confirm – confirmation of human Scp-1 phosphatase inhibitors; recombinant SCP-1 catalytic domain, phosphate release, malachite green absorbance; shares compounds with Scp1 inh; AID 540281; inhibition, % at 20 µM; actives 61% (n = 2,500);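 further: plate controls were DMSO with enzyme for no effect and buffer wells lacking enzyme for full effect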
Scp-1 MG ctr – interferes with malachite green readout, flagging false Scp-1 hits. shares compounds with Scp1 inh. AID 540313. Colorimetric interference counterscreen, malachite green absorbance 630 nm. 2,500 tested, under 10 active. apparent inhibition (interference), % at 20 µM;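 further: compounds added after enzyme reaction finished so only phosphate colour detection is probed; plate controls were DMSO wells with completed Scp-1 reaction for no effect and substrate wells lacking enzyme for full effect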
Scp-1 Tm shift – binds human Scp-1, shifting its melting temperature | thermal shift relative to vanadate control, % at 40 µM | Recombinant SCP1, Sypro Orange thermal shift Tm | actives 25% (n = 1,500) | shares compounds with Scp1 inh;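 active means substances whose mean melting-temperature shift, as a percentage of the reference inhibitor's shift, reaches about 5.3%, limit read from the data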;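 further: 0% = Tm of DMSO wells and 100% = Tm with sodium orthovanadate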
DNMT1 inh conf – confirmation of human DNMT1 inhibitors. shares compounds with DNMT1 block. DNMT1 molecular beacon HinP1I cleavage, fluorescence. inhibition, % at 10 µM. actives 8% (n = 2,300);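 active means average inhibition of at least 30% in the single-concentration confirmation test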
DNMT1 interf – shows spectral interference in the DNMT1 beacon assay. activation (fluorescence interference), % at 10 µM. AID 602387. shares compounds with DNMT1 block. actives 1% (n = 2,300). DNMT1 molecular beacon spectral interference counterscreen, fluorescence 485/520;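 active means activation of at least 30% at 10 µM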;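 further: DNMT1 catalytic domain with a HinP1I cleavage step and a FAM/dabcyl DNA beacon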
STEP inh conf – STEP (human) phosphatase inhibition, single concentration confirmation | shares compounds with STEP inh | recombinant STEP, OMFP fluorogenic substrate, fluorescence | inhibition, % at 20 µM | actives 32% (n = 520); call rule not given here;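 further: 0% = enzyme with substrate plus DMSO and 100% = substrate without enzyme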
An asterisk follows results filed as active; x = not tested or not shown. Sampled rows, rich in hits. Any-hit rate of the full collection: about 2.2%.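 How the source made its calls, unless noted: active means inhibition of at least 30% at 20 µM; inactive means the rest.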

SMILES	LMPTP block	STEP inh	DNMT1 block	Scp1 inh	SUMO1 PPI mod	GRK2 inh	Scp1 confirm	Scp-1 MG ctr	Scp-1 Tm shift	STEP inh conf	others
Cc1ccc(C)c(NC(=O)CN(C)C(=O)c2ccc(COc3ccccc3)cc2)c1	1.0	0.0	1.2	x	0.9	x	x	x	x	x
O=C(NNc1ncnc2ccccc12)c1cccc(Cl)c1	6.4	37.7*	2.2	99.9*	0.5	0.0	91.4*	-7.1	-11.3	1.1
O=C(N/N=C/C=C/c1ccccc1)c1cc2c(ccc3ccccc32)o1	62.5*	65.6*	94.1*	102.4*	-1.2	0.0	81.1*	-6.5	-21.6	21.2	DNMT1 inh conf=5.9;DNMT1 interf=2.4
O=C(Nc1cccc(S(=O)(=O)N2CCOCC2)c1)c1cc2c(s1)CCC2	-0.1	-1.8	-7.8	-8.3	9.4	0.0	x	x	x	x
CSc1ccc(OC2(C)CCN(Cc3ccc(OC(F)(F)F)cc3)C2)cc1 (stereo not drawn)	2.7	-0.9	4.3	x	-1.2	x	x	x	x	x
N#C/C(=C\c1ccc(OC(=O)c2ccc(Cl)s2)cc1)c1nc2ccccc2[nH]1	45.9	71.4*	82.8*	98.6*	4.3	81.0*	74.0*	-10.1	-3.1	24.8*	DNMT1 inh conf=6.8;DNMT1 interf=-4.5
Cc1ccc(NC(=O)CN2C(=O)S/C(=C\c3ccc(OCC(=O)O)c(Br)c3)C2=O)cc1	2.9	71.2*	33.2	71.6*	1.0	3.0	58.4*	-16.4	1.3	60.5*
O=C(c1ccc([N+](=O)[O-])cc1)c1cc2ccc(O)cc2oc1=O	22.1	53.1*	1.1	72.2*	-28.7	16.0	55.0*	-4.6	5.7*	0.4
Cc1cc(N)n(-c2ccc(Oc3ccccc3)c(S(=O)(=O)O)c2)n1	6.7	43.3*	49.4	75.2*	10.0	x	60.2*	-9.6	0.8	16.6	DNMT1 inh conf=0.5;DNMT1 interf=1.7
CCCS(=O)(=O)NC(=O)C1(C)CCN(C(=O)c2cccs2)C1 (stereo not drawn)	-0.6	2.7	-0.2	x	2.8	x	x	x	x	x
Cc1ccc2oc(-c3cc(NC(=O)c4ncn[nH]4)ccc3O)nc2c1	42.7	78.3*	49.6	84.5*	15.1	0.0	81.3*	-7.6	0.1	-1.0
Cc1nc2cc(-c3ccc(Br)cc3)[nH]n2c(=O)c1Cl	37.9	97.2*	6.7	96.0*	11.5	0.0	20.5	-6.5	x	0.6
O=C(Cn1nnc(-c2ccc(NC(=O)c3ccccc3F)cc2)n1)NCc1ccc(F)cc1	38.7	65.4*	77.4*	52.3*	6.1	0.0	67.9*	-15.3	8.1*	19.7	DNMT1 inh conf=1.0;DNMT1 interf=-3.8
O=c1cc(-c2ccsc2)oc2cc(-c3ccc4c(c3)OCO4)ccc12	67.9*	45.6*	61.1*	67.9*	7.1	0.0	52.8*	-19.2	-2.3	7.2	DNMT1 inh conf=-0.5;DNMT1 interf=-0.6
Cc1ccc(C(=O)COC(=O)c2ccc(Cl)c(N)c2)s1	0.2	-1.4	-6.0	-6.1	-2.7	1.0	x	x	x	x
CCOC(=O)C1(Cc2cccc(F)c2)CCN(CC2CC2)CC1	-0.1	-3.0	-3.8	6.2	-1.5	12.0	x	x	x	x
COc1cccc(C(C)(O)c2nc(-c3cccs3)cs2)c1 (stereo not drawn)	0.2	-1.1	-3.3	x	-5.7	x	x	x	x	x
Oc1c(Cl)cc(Cl)cc1C=Nc1ccc(N2CCOCC2)cc1	0.2	-0.1	-0.8	-9.1	-0.3	2.0	x	x	x	x
CCN(CC)S(=O)(=O)c1ccc(N2CCOCC2)c(NC(=O)c2nn(C(C)C)c(=O)c3ccccc23)c1	1.6	1.6	-1.7	x	2.3	x	x	x	x	x
CCOc1ccccc1-n1nnnc1SCC(=O)NC(=O)Cc1ccccc1	-1.5	-1.1	-0.5	-1.2	0.1	x	x	x	x	x
COc1ccc2cc(C(=O)Nc3ccc(Cl)cc3)sc(=O)c2c1OC	0.5	59.3*	57.0*	92.1*	-2.2	0.0	65.1*	-13.1	-8.7	26.6	DNMT1 inh conf=14.4;DNMT1 interf=0.2
Cc1ccc(-c2c(NCCc3ccccc3)c(=O)c2=O)cc1	26.1	57.1*	10.1	89.0*	5.0	0.0	59.0*	-10.1	-8.5	9.3
O=C(NCCO)c1cc2c([nH]c3ccccc32)c(-c2ccccc2)n1	1.2	-0.2	6.6	-2.8	0.7	2.0	x	x	x	x
COc1ccc2cc(C(=O)Nc3ccc(F)cc3)sc(=O)c2c1OC	38.3	49.3*	12.3	55.5*	-4.2	0.0	41.2*	-22.4	-14.9	14.0
COc1ccc(C2CCc3cc4c(cc3C2=NOC(C)=O)OCO4)cc1OC (stereo not drawn)	-1.0	0.2	-6.0	x	1.7	x	x	x	x	x
SMILES	LMPTP block	STEP inh	DNMT1 block	Scp1 inh	SUMO1 PPI mod	GRK2 inh	Scp1 confirm	Scp-1 MG ctr	Scp-1 Tm shift	STEP inh conf	others
FC(F)(F)c1cc(Cl)c2nc(-c3ccco3)c(Cc3ccccc3C(F)(F)F)n2c1	-1.3	x	x	x	7.3	x	x	x	x	x
Cc1c(Cc2ccccc2)c(=O)oc2c(C)c(OCC(=O)NCC3CCC(C(=O)O)CC3)ccc12 (stereo not drawn)	46.1	64.8*	-1.8	85.3*	5.0	1.0	55.7*	-17.5	-33.5	29.0
COc1ccc(OC)c(CN2CCN(C(=O)c3ccc(C)c(S(=O)(=O)Nc4ccccc4OC)c3)CC2)c1	-8.5	-0.6	-50.5	0.5	-146.8	x	x	x	x	x
Cc1nn(CC(=O)NC2C(=O)N3C(C(=O)O)=C(CSc4nnnn4C)CSC23)cc1Br (stereo not drawn)	0.2	-0.7	2.2	10.3	-0.6	19.0	x	x	x	x
O=C(Cn1ccc(NC(=O)OCc2ccccc2)nc1=O)NCc1ccc2[nH]ccc2c1	1.2	-2.4	-1.8	4.0	-6.1	1.0	-1.2	0.1	x	x
CCn1c2ccccc2c2cc(NC(=O)c3ccc(=O)oc3)ccc21	4.9	7.8	-1.8	0.4	-4.1	0.0	x	x	x	x
O=C(Cn1cc(COc2ccc3ccccc3c2)nn1)NS(=O)(=O)c1cccc(OC(F)F)c1	-3.2	-3.6	-4.0	x	1.1	x	x	x	x	x
C=CC1=C(C(=O)O)N2C(=O)C(NC(=O)Cc3ccccc3)C2SC1 (stereo not drawn)	72.9*	87.9*	89.9*	96.2*	84.7*	11.0	78.2*	-6.8	1.2	35.8*	DNMT1 inh conf=5.4;DNMT1 interf=4.1
